≈ marks a conversion by molar mass, not a printed value. Positions of bridges follow the written chain, without caps; N, C: chain ends. Residues, ends and D or L forms follow the SMILES beside them.
How the values were obtained:
[1] = tested on: Enterobacter cloacae ATCC 13047; format: cell-based
[2] = tested on: E. nimipressuralis DSM 18955; format: cell-based
E. asburiae DSM 17506 = format: cell-based
E. mori DSM 26271 = format: cell-based
E. coli MG1655 = test: spot-on-lawn assay in M63 agar; format: cell-based; conditions: purified peptide dissolved in water
In short: (§1)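 Purified peptide in water, concentration set by A280. Each strain was grown overnight in LB, then subcultured in LB to mid-exponential phase (OD600 ~0.4-0.6). It was seeded at ~10^7 CFU/mL into molten M63 soft agar, overlaid on M63 agar and dried. Peptide was spotted at various concentrations and dried. After overnight incubation, zones of inhibition were scored; the last visible spot was taken as MIC.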

B. subtilis 168 = test: spot-on-lawn assay in M63 agar; format: cell-based; conditions: purified peptide dissolved in water
In short: as §1

[3] = tested on: Salmonella enterica serovar Newport; test: spot-on-lawn assay in M63 agar; format: cell-based; conditions: purified peptide dissolved in water
In short: as §1

[4] = tested on: Klebsiella aerogenes ATCC 13048; test: spot-on-lawn assay in M63 agar; format: cell-based; conditions: purified peptide dissolved in water
In short: as §1

[5] = tested on: Enterobacter hormaechei ATCC 700323; test: spot-on-lawn assay in M63 agar; format: cell-based; conditions: purified peptide dissolved in water
In short: as §1

[6] = tested on: Enterobacter kobei BAA-260; test: spot-on-lawn assay in M63 agar; format: cell-based; conditions: purified peptide dissolved in water
In short: as §1

[7] = tested on: clinical isolates of Enterobacter; test: spot-on-lawn assay, the other 6 clinical isolates; format: cell-based; conditions: the other 6 of 12 clinical isolates (Table S4B)
In short: as §1

E. coli XL-1 Blue = test: intracellular expression from plasmid with cloD gene removed; format: cell-based; conditions: LB agar with IPTG; plasmid without cloD so that the peptide cannot be exported
trypsin = trypsin (Sus scrofa, UniProt P00761); test: trypsin digestion; format: in vitro ADME; conditions: 50 mM ammonium bicarbonate, 1:100 trypsin:peptide weight ratio, 30 minutes to 1 hour, LC-MS
Chain of trypsin (P00761 9-231): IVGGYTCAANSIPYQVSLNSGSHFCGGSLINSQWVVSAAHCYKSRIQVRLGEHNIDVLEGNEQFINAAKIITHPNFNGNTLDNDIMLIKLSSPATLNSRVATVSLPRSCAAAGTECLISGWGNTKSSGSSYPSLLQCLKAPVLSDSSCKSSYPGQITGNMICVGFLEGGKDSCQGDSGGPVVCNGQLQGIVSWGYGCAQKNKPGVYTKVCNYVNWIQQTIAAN

α-chymotrypsin = α-chymotrypsin (Bos taurus, UniProt P00766); test: α-chymotrypsin digestion; format: in vitro ADME; conditions: 100 mM Tris, 10 mM CaCl2, pH 8.0, 0.04 mg/mL α-chymotrypsin, 1 hour, 25 °C, LC-MS
elastase = elastase digestion; format: in vitro ADME; conditions: 50 mM Tris pH 9.0, 0.04 mg/mL elastase, 1 hour, 25 °C, LC-MS
thermolysin = thermolysin (Bacillus thermoproteolyticus, UniProt P00800); test: thermolysin digestion; format: in vitro ADME; conditions: 50 mM Tris, 0.5 mM CaCl2, pH 8.0, 0.04 mg/mL thermolysin, 1 hour, 30 °C, LC-MS
Chain of thermolysin (P00800 233-548): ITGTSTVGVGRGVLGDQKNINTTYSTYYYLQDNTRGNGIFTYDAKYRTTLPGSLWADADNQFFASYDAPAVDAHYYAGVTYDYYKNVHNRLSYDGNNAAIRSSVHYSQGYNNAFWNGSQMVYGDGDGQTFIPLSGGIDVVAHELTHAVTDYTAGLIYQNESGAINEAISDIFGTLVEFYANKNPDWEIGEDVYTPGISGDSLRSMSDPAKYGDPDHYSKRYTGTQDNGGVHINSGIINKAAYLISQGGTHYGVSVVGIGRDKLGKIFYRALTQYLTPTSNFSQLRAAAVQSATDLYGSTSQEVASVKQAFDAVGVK

E. amnigenus = conditions: 16 h
[8] = 37 °C, pure water, 72 hours, 18 μM, relative peak area by LC-MS
[9] = tested on: carboxypeptidase B and carboxypeptidase Y; test: carboxypeptidase treatment; conditions: 20 °C, 16 hours, 50 mM sodium acetate pH 6.0, LC-MS

CC[C@H](C)[C@@H]1NC(=O)[C@H](CCCNC(=N)N)NC(=O)[C@H](CC(=O)O)NC(=O)[C@H](C(C)C)NC(=O)[C@H](CO)NC(=O)[C@H](Cc2c[nH]cn2)NC(=O)CNC(=O)CC[C@@H](C(=O)N[C@@H](Cc2ccc(O)cc2)C(=O)N[C@@H](Cc2ccccc2)C(=O)NCC(=O)N2CCC[C@H]2C(=O)N2CCC[C@H]2C(=O)NCC(=O)N[C@@H](CC(C)C)C(=O)N2CCC[C@H]2C(=O)NCC(=O)N2CCC[C@H]2C(=O)N[C@H](C(=O)N[C@@H](CC(C)C)C(=O)N[C@@H](Cc2ccccc2)C(=O)N[C@@H](Cc2ccc(O)cc2)C(=O)N[C@@H](CO)C(=O)O)C(C)C)NC(=O)[C@@H]2CCCN2C1=O [cloacaenodin] (GHSVDRIPEYFGPPGLPGPVLFYS-OH; lactam N-9; C-terminus assumed)
MIC in M63 media (agar) [1]: 7.5 µM (≈ 19.4 µg/mL)
MIC in M63 media (agar) [2]: 1.9 µM (≈ 4.91 µg/mL)
MIC in M63 media (agar) (E. asburiae DSM 17506): 3.8 µM (≈ 9.82 µg/mL)
MIC in M63 media (agar) (E. mori DSM 26271): 1.9 µM (≈ 4.91 µg/mL)
antimicrobial activity (zones of inhibition) (E. coli MG1655): no observed activity
antimicrobial activity (zones of inhibition) (B. subtilis 168): no observed activity
antimicrobial activity (zones of inhibition) [3]: no observed activity
antimicrobial activity (zones of inhibition) [4]: no observed activity
antimicrobial activity (zones of inhibition) [5]: no observed activity
antimicrobial activity (zones of inhibition) [6]: no observed activity
antimicrobial activity [7]: weak or no activity
E. coli growth upon IPTG-induced intracellular expression without cloD (E. coli XL-1 Blue): colonies did not appear
susceptibility to proteolysis by trypsin (trypsin): remained resistant to proteolysis
susceptibility to proteolysis by chymotrypsin (α-chymotrypsin): remained resistant to proteolysis
susceptibility to proteolysis by elastase (elastase): remained resistant to proteolysis
susceptibility to proteolysis by thermolysin (thermolysin): remained resistant to proteolysis
MIC in M63 media (liquid) (E. cloacae; 16 h): 0.94 µM (≈ 2.43 µg/mL)
cell morphology under the microscope (E. cloacae; E. cloacae cells treated with sub-MIC values, broth microdilution cultures): exhibited a degree of filamentation
MIC in M63 media (liquid) (E. amnigenus): 0.23 µM (≈ 0.594 µg/mL)
fraction remaining threaded [8]: ~ 83%
susceptibility to C-terminal proteolysis by carboxypeptidase [9]: resistant to C-terminal proteolysis
